Tests used:
Glutamine synthetase [1] = biological target: T1, Glutamine synthetase (Escherichia coli K-12, UniProt P0A9C5); test: Inhibitory concentration against glutamine synthetase incubated at 37 degree C for 20 minutes in pH 7.4
T1 sequence (P0A9C5 whole entry): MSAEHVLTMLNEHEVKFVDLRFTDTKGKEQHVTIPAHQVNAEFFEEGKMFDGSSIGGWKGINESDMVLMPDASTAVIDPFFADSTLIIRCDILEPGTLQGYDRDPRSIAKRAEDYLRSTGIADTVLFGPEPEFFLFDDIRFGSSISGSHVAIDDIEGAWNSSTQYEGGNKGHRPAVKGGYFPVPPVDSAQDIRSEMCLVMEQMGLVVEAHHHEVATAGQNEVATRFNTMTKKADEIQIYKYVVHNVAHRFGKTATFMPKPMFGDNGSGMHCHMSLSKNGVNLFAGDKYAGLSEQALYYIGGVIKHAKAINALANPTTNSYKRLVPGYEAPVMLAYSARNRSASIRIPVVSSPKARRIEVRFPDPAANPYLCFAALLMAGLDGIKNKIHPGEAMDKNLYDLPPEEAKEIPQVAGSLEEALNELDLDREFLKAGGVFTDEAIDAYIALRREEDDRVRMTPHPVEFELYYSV
In short: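 Fully activated E. coli strain W GS (30 pkat) in 50 mM Tris-HCl pH 7.4 with 100 mM glutamate, 5 mM ATP, 1 mM NH4Cl and 25 mM MgCl2, run at 37 °C for up to 20 min. Phosphate release was measured from the initial linear rate. IC50 came from linear regression of % control against log concentration.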

Glutamine synthetase [2] = biological target: T1, Glutamine synthetase; test: (§1) Binding affinity towards glutamine synthetase
In short: (§2)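 E. coli strain W glutamine synthetase (fully activated), full forward reaction read by inorganic phosphate release at 37 °C, pH 7.4 Tris-HCl. Glutamate was varied from 15 to 80 mM, with ATP and NH4Cl fixed at standard levels. At least four inhibitor levels were tested, each dose at least in triplicate. Ki came from Lineweaver–Burk plots and is given as mean ± SEM.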

Glutamine synthetase [3] = biological target: T1, Glutamine synthetase; test: as §1; in short: as §2; remark: listed apart in the source

Question: With `C[C@@H](N)P(=O)(O)CC[C@H](N)C(=O)O` as the compound, how does the IC50 (Glutamine synthetase [1]) read?
Answer: The IC50 was 31 µM.

Question: What about the Ki (Glutamine synthetase [2]) of the same compound?
Answer: The Ki was 3.4 µM.

Question: And the Ki (Glutamine synthetase [3])?
Answer: Its Ki is 3.4 µM.

Question: How did the IC50 (Glutamine synthetase [1]) turn out when `N[C@@H](CCP(=O)(O)CO)C(=O)O` was run?
Answer: Its IC50 is 10.4 µM.

Question: What about the Ki (Glutamine synthetase [2]) of the same compound?
Answer: The Ki was 2.1 µM.

Question: What about the Ki (Glutamine synthetase [3]) of the same compound?
Answer: The Ki was 2.1 µM.

Question: Which results are given for `CP(=O)(O)CC[C@H](N)C(=O)O`?
Answer: IC50 (Glutamine synthetase [1]): 1.2 µM; Ki (Glutamine synthetase [2]): 0.6 µM; Ki (Glutamine synthetase [3]): 0.6 µM

Question: How did the IC50 (Glutamine synthetase [1]) turn out when `NCP(=O)(O)CC[C@H](N)C(=O)O` was run?
Answer: Its IC50 is 1 µM.

Question: And the Ki (Glutamine synthetase [2])?
Answer: Its Ki is 0.59 µM.

Question: What about the Ki (Glutamine synthetase [3]) of the same compound?
Answer: The Ki was 0.59 µM.

Question: `C[C@H](N)P(=O)(O)CC[C@H](N)C(=O)O` (mixture of isomers) was tested. Which IC50 (Glutamine synthetase [1]) did it give?
Answer: The IC50 was 33 µM.

Question: And the Ki (Glutamine synthetase [2])?
Answer: The Ki was 3.7 µM.

Question: And the Ki (Glutamine synthetase [3])?
Answer: The Ki was 3.7 µM.

Question: What does the source list for `N[C@@H](CCP(=O)(O)CCC(=O)O)C(=O)O`?
Answer: IC50 (Glutamine synthetase [1]): 970 µM; Ki (Glutamine synthetase [2]): 147 µM; Ki (Glutamine synthetase [3]): 150 µM

Question: `NCCP(=O)(O)CC[C@H](N)C(=O)O` was tested. Which IC50 (Glutamine synthetase [1]) did it give?
Answer: Its IC50 is 55 µM.

Question: And the Ki (Glutamine synthetase [2])?
Answer: The Ki was 13 µM.

Question: And the Ki (Glutamine synthetase [3])?
Answer: Its Ki is 13 µM.

— ChEMBL document CHEMBL1140441, “Design, synthesis, and activity of analogues of phosphinothricin as inhibitors of glutamine synthetase” (J Med Chem, 2005)
